# ChEMBL document CHEMBL1130427, “Phenylimidazolidin-2-one derivatives as selective 5-HT3 receptor antagonists and refinement of the pharmacophore model for 5-HT3 receptor binding” (J Med Chem, 1997)
# Active and inactive are the calls of the source.
# How the values were obtained:
# [1] = target: T1, Serotonin 3 (5-HT3) receptor (Rattus norvegicus) (UniProt P35563+Q9JJ16); experiment: (§1) Inhibition of the Bezold Jarisch reflex evoked by 30 ug/Kg of 5-HT.; type: functional
# [2] = target: T1, Serotonin 3 (5-HT3) receptor (Rattus norvegicus); experiment: Antagonist activity ([…]) for the Bezold Jarisch reflex evoked by 30 ug/Kg of 5-HT in ethylurethane anesthetized rats (i.v.); type: functional
# [3] = target: T2, Serotonin 3 (5-HT3) receptor (Rattus norvegicus, UniProt P35563+Q9JJ16); experiment: In vitro affinity for 5-hydroxytryptamine 3 (5-HT3) receptor by displacement of [3H]BRL-43694 from rat entorhinal cortex
# T2 sequence (P35563 whole entry): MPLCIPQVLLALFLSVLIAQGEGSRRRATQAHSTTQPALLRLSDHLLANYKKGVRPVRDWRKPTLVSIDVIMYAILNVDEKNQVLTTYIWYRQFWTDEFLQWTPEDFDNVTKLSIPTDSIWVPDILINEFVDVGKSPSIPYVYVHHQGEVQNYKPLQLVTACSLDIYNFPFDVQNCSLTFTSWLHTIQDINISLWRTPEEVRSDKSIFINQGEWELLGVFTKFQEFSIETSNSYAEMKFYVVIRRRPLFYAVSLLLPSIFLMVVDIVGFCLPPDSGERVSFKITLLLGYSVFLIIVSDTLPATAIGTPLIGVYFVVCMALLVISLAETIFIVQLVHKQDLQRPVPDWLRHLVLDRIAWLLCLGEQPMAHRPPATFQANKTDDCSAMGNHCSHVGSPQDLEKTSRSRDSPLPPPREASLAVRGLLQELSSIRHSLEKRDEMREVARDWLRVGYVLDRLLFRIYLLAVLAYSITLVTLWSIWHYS
# T2 sequence (Q9JJ16 whole entry): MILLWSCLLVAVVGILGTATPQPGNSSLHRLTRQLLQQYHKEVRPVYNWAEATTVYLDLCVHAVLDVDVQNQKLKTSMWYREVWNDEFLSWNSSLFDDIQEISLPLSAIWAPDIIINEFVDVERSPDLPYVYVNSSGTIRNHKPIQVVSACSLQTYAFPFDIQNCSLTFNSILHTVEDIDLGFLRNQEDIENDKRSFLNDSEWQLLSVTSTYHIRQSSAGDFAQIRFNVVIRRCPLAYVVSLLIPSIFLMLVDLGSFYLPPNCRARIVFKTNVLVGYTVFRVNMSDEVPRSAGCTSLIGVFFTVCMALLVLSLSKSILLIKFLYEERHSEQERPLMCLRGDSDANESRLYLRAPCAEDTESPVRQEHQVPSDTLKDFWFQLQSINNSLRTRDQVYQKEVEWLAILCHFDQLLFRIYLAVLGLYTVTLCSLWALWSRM
# How it was run: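 Each displacement curve has 10 concentrations in triplicate; Ki averaged from at least three curves (±SEM) using the Ligand program.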
# [4] = target: T1, Serotonin 3 (5-HT3) receptor (Rattus norvegicus); experiment: as §1; type: functional; remark: listed apart in the source
# How it was run: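 Rats anesthetized with ethylurethane, 1.25 g/kg ip. Bezold–Jarisch reflex evoked by 5-HT 30 μg/kg iv. The rapid, transient fall in heart rate was quantified without and with antagonist.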
# [5] = target: T1, Serotonin 3 (5-HT3) receptor (Rattus norvegicus); experiment: Inhibition of the Bezold Jarisch reflex evoked by 30 ug/Kg of 5-HT; Weak activity.; type: functional
# Rattus norvegicus = experiment: Antagonist activity (100 ug/kg) for the Bezold Jarisch reflex evoked by 30(ug/Kg) of 5-HT receptor in ethylurethane anesthetized rats i.v.; type: functional
# [6] = target: T3, 5-hydroxytryptamine receptor 3A (Rattus norvegicus) (UniProt P35563); experiment: Antagonist activity (100 ug/kg) for the Bezold Jarisch reflex evoked by 30 (ug/Kg) of 5-hydroxytryptamine 3 receptor in ethylurethane anesthetized rats i.v.; type: functional
# T3 sequence (whole entry): T2 sequence (P35563 whole entry)
inhibition [2],ID50 [4],SMILES,ID50 [1],Ki [3],ID50 [5],Inhibition (Rattus norvegicus),inhibition [6]
88%,0.0286 mg/kg,CSc1cccc(N2CCN(Cc3nc[nH]c3C)C2=O)c1,–,1.6 nM,–,–,–
84%,0.0176 mg/kg,Cc1[nH]cnc1CN1CCN(c2cccc(F)c2)C1=O,–,3.7 nM,–,–,–
21%,–,CCn1cnc(CN2CCN(c3ccccc3)C2=O)c1C,–,85 nM,Partially active,–,–
92%,0.0154 mg/kg,COc1cccc(N2CCN(Cc3nc[nH]c3C)C2=O)c1,–,3.6 nM,–,–,–
45%,–,Cc1[nH]c[n+](C)c1CN1CCN(c2ccccc2)C1=O,–,55 nM,Partially active,–,–
29%,–,Cc1[nH]cnc1CN1CCN(c2ccc(Cl)cc2)C1=O,–,19 nM,Partially active,–,–
87%,0.00526 mg/kg,Cc1[nH]cnc1CN1CCN(c2cccc(Cl)c2)C1=O,–,0.5 nM,–,–,–
56%,–,O=C1N(Cc2c[nH]cn2)CCN1c1ccccc1,–,4 nM,Partially active,–,–
95%,0.054 mg/kg,Cc1[nH]cnc1CN1CCN(c2cccc([N+](=O)[O-])c2)C1=O,–,–,–,–,–
89%,0.0065 mg/kg,Cc1[nH]cnc1CN1CCN(c2cccc(Br)c2)C1=O,–,0.62 nM,–,–,–
–,–,COc1cccc(N2CCN(C3CN4CCC3CC4)C2=O)c1 (centres undefined),–,6 nM,Partially active,37%,–
–,0.001 mg/kg,CN1[C@@H]2CC[C@H]1C[C@@H](OC(=O)c1c[nH]c3ccccc13)C2,–,–,–,–,–
–,–,O=C1N(c2ccc(Cl)cc2)CCN1C1CN2CCC1CC2 (centres undefined),–,210 nM,Partially active,–,8%
–,–,CN1C2CCCC1CC(N1CCN(c3cccc(Cl)c3)C1=O)C2 (stereo in doubt; 38) [listing 1 of 2 here],–,360 nM,–,–,–
–,–,CN1C2CCC1CC(N1CCN(c3cccc(Cl)c3)C1=O)C2 (stereo in doubt; 33) [listing 2 of 2 here],–,25 nM,–,–,–
86%,0.0031 mg/kg,Cc1cccc(N2CCN(Cc3nc[nH]c3C)C2=O)c1,–,0.93 nM,–,–,–
93%,0.0022 mg/kg,Cc1[nH]cnc1CN1CCN(c2cc(Cl)cc(Cl)c2)C1=O,–,0.038 nM,–,–,–
39%,–,Cc1[nH]cnc1CN1CCN(c2cccc(C(F)(F)F)c2)C1=O,–,9.7 nM,Partially active,–,–
86%,0.0034 mg/kg,Cc1cc(C)cc(N2CCN(Cc3nc[nH]c3C)C2=O)c1,–,0.42 nM,–,–,–
–,–,O=C1N(c2cccc(Cl)c2)CCN1C1CN2CCC1CC2 (centres undefined),0.0799 mg/kg,2 nM,–,60%,–
77%,0.0285 mg/kg,Cc1c(CN2CCN(c3ccccc3)C2=O)ncn1C,–,8.5 nM,–,–,–
5%,–,Cc1[nH]cnc1CN1CCN(c2ccccc2Cl)C1=O,–,290 nM,Partially active,–,–
38%,–,CC[n+]1c[nH]c(C)c1CN1CCN(c2ccccc2)C1=O,–,67 nM,Partially active,–,–
88%,0.0322 mg/kg,Cc1[nH]cnc1CN1CCN(c2cccc(C#N)c2)C1=O,–,2.7 nM,–,–,–
–,–,CN1C2CCC1CC(N1CCN(c3cccc(Cl)c3)C1=O)C2 (stereo in doubt; 34) [listing 2 of 2 here],–,> 10000 nM,–,–,–
–,0.00225 mg/kg,Cc1nccn1CC1CCc2c(c3ccccc3n2C)C1=O (centres undefined),–,–,–,–,–
95%,0.00088 mg/kg,CN1C2CCCC1CC(NC(=O)c1nn(C)c3ccccc13)C2 (centres undefined),–,–,–,–,–
95%,0.0039 mg/kg,Cc1[nH]cnc1CN1CCN(c2ccccc2)C1=O,–,3.4 nM,–,–,–
–,–,CN1C2CCCC1CC(N1CCN(c3cccc(Cl)c3)C1=O)C2 (stereo in doubt; 37) [listing 2 of 2 here],–,250 nM,–,–,–
–,–,Cc1nc[nH]c1CN1CCN(c2cccc([N+](=O)[O-])c2)C1=O,–,6.6 nM,–,–,–

SMILES,inhibition [2],ID50 [4],ID50 [1],Ki [3],ID50 [5],Inhibition (Rattus norvegicus),inhibition [6]
Cc1cccc(N2CCN(C3CN4CCC3CC4)C2=O)c1 (centres undefined),75%,–,0.0376 mg/kg,4 nM,–,–,–
O=C1N(c2cccc(Br)c2)CCN1C1CN2CCC1CC2 (centres undefined),77.7%,–,–,3 nM,Partially active,–,–
CN1C2CCCC1CC(N1CCN(c3ccccc3)C1=O)C2 (centres undefined),22%,–,–,190 nM,Partially active,–,–
CN1C2CCC1CC(N1CCN(c3cccc(Cl)c3)C1=O)C2 (stereo in doubt; 33) [listing 1 of 2 here],27%,–,–,–,Partially active,–,–
CN1C2CCC1CC(N1CCN(c3ccccc3)C1=O)C2 (centres undefined),56%,–,–,12 nM,Partially active,–,–
COc1ccc(Cl)cc1N1CCN(C2CC3CCCC(C2)N3C)C1=O (centres undefined),5%,–,–,> 10000 nM,Partially active,–,–
O=C1N(c2ccccc2)CCN1C1CN2CCC1CC2 (centres undefined),71%,0.0671 mg/kg,–,8 nM,–,–,–
CN1C2CCC1CC(NC(=O)N1CC(C)(C)c3ccccc31)C2 (centres undefined),90.5%,0.00089 mg/kg,–,0.26 nM,–,–,–
O=C1N(c2cccc(C(F)(F)F)c2)CCN1C1CN2CCC1CC2 (centres undefined),14%,–,–,98 nM,Partially active,–,–
COc1ccc(Cl)cc1N1CCN(C2CC3CCC(C2)N3C)C1=O (centres undefined),22%,–,–,400 nM,Partially active,–,–
O=C1N(c2cccc([N+](=O)[O-])c2)CCN1C1CN2CCC1CC2 (centres undefined),5%,–,–,10 nM,Partially active,–,–
CN1C2CCCC1CC(N1CCN(c3cccc(Cl)c3)C1=O)C2 (stereo in doubt; 37) [listing 1 of 2 here],15%,–,–,–,Partially active,–,–
COc1ccc(Cl)cc1N1CCN(C2CN3CCC2CC3)C1=O (centres undefined),11%,–,–,40 nM,Partially active,–,–
CN1C2CCC1CC(N1CCN(c3cccc(Cl)c3)C1=O)C2 (stereo in doubt; 34) [listing 1 of 2 here],0%,–,–,–,Partially active,–,–
O=C1N(c2cc(Cl)cc(Cl)c2)CCN1C1CN2CCC1CC2 (centres undefined),76%,0.0206 mg/kg,–,1 nM,–,–,–
CSc1cccc(N2CCN(C3CN4CCC3CC4)C2=O)c1 (centres undefined),28%,–,–,6 nM,Partially active,–,–
CN1C2CCCC1CC(N1CCN(c3cccc(Cl)c3)C1=O)C2 (stereo in doubt; 38) [listing 2 of 2 here],21%,–,–,–,Partially active,–,–
N#Cc1cccc(N2CCN(C3CN4CCC3CC4)C2=O)c1 (centres undefined),43%,–,–,30 nM,Partially active,–,–
